Assay outcomes from PubChem BioAssay.
In the library only some 5.5% were active in any assay of this set; here they are far more common.
RAM network inh = blocks the yeast RAM network; S. cerevisiae dse1pr::URA3 reporter, 5-FOA growth OD615, 2 d; analog-sensitive cbk1-as2 kinase mutant strain; inhibition, % at 50 µM; actives 1.8% (n = 190,000); AID 868;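 active = inhibition above a set limit, 3 SD over mean compound inhibition, cut at about 8.4% in these data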;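 also: 0% = DMSO-only wells with no growth and 100% = 10 µM 1-NA-PP1 full growth; inhibition rescues growth on 5-FOA so higher OD means more RAM inhibition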
Cl transport mod = KCC2 (human) Cl- transport modulation; Q9H2X9; KCC2 cells, thallium flux FluoZin-2 fluorescence; B-score of Tl+ flux slope (higher = more flux/activation; lower = inhibition) at 10 µM; actives 2.2% (n = 190,000); AID 1456;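 active = thallium flux slope and its plate-corrected score both differing from the plate sample mean at a set confidence after two filtering rounds, in either direction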;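 also: slope of fluorescence scaled to starting intensity during 10 to 20 s after thallium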
Yeast lifespan up = extends the lifespan of yeast; S. cerevisiae growth with nicotinamide, OD615; deaD strain in restrictive glucose medium; actives 0.68% (n = 130,000); inhibition of the nicotinamide effect, % at 10 µM;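 active = inhibition above a set limit, placed 3 SD over the median of all compounds, cut at about 26% in these data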;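 also: 0% = nicotinamide-treated wells and 100% = cells grown without nicotinamide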
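Test system: DeaD-strain S. cerevisiae / Buffer or medium: restrictive glucose medium / Also added: nicotinamide 1.5 mM / Doses: one concentration, 10 µM, DMSO 0.25% / Schedule: 48 h at 30 °C / Signal: OD615 measurement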
Yeast growth inh = reduces growth of yeast BB579 in restrictive medium; inhibition, % at 10 µM; actives 0.51% (n = 140,000); AID 804; S. cerevisiae BB579 growth, OD615, 48 h;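 active = inhibition above a set limit, 3 SD over the mean compound inhibition, cut at about 44% in these data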
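Test system: S. cerevisiae DeaD strain BB579 yeast; Medium: restrictive CSMM-D medium; Compound: one dose, 10 µM compound with 0.25% DMSO; Incubation: 4 h cell preincubation, 48 h compound exposure, 30 °C humidified; Signal: OD at 615 nm; Benchmarks: amphotericin B at 10 µg/mL as positive control.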
WT yeast gro inh = growth inhibition of WT yeast, mitochondrial fusion screen. inhibition, % at 10 µM. actives 2.1% (n = 190,000). mitochondrial fusion phenotypic screen, WT strain. AID 1362; in the data active = inhibition above about 58%; tested in S. cerevisiae
RAM efflux-def = RAM network inhibition, efflux-deficient strain | shares compounds with RAM network inh | S. cerevisiae efflux-deficient reporter strain, 5-FOA growth OD615, 2 days | max inhibition, % | 1,200 tested, under 10 active; call rule not given here;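 also: plate controls were vehicle for no effect and reference inhibitor for full effect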
An asterisk follows results filed as active.

How did CC(/C=N/n1c(-c2cc(C)[nH]n2)n[nH]c1=S)=C\c1ccco1 do in these assays?
Cl transport mod: -0.68

Results for COc1ccc(C(NC(=O)c2ccc(F)cc2)c2ccccc2)cc1 (configuration not stated) ?
RAM network inh: 1; Cl transport mod: -0.084; Yeast lifespan up: 3; Yeast growth inh: -28; WT yeast gro inh: 3

Results for Cc1[nH]c2ccccc2c1/C=N/Nc1ccc([N+](=O)[O-])cc1S(=O)(=O)Nc1ccc(Cl)cc1 ?
RAM network inh: 14*; Cl transport mod: -1.2; Yeast lifespan up: -2; Yeast growth inh: -47; WT yeast gro inh: 50; RAM efflux-def: 4

Results for Clc1ccc(-c2csc(Nc3ccccc3)[n+]2Cc2ccco2)c(Cl)c1 ?
RAM network inh: 14*; Cl transport mod: 0.11; WT yeast gro inh: 72*; RAM efflux-def: 2

How did CCOc1ccc2c(c1)c(N=NC(=N)N)c(O)n2C do in these assays?
RAM network inh: 1; Cl transport mod: 0.27; Yeast lifespan up: -4; Yeast growth inh: 6; WT yeast gro inh: -1

Results for COc1cccc(C(=O)/C=C/c2ccc(N3CCCCC3)c([N+](=O)[O-])c2)c1 ?
RAM network inh: 19*; Cl transport mod: 1.5; Yeast lifespan up: 22; Yeast growth inh: -48; WT yeast gro inh: -9; RAM efflux-def: 5

What do the screens show for `O=C(/C=C/c1ccccc1)N/C(=C/c1ccccc1)C(=O)N1CCCCC1`?
RAM network inh: 0; Yeast lifespan up: -4; Yeast growth inh: -11; WT yeast gro inh: 3

Results for C=CCO/N=C(/C)c1c(O)c(CC)c(-c2ccccc2)n(-c2ccccc2)c1=O ?
RAM network inh: 13*; Cl transport mod: 0.36; Yeast growth inh: -29; WT yeast gro inh: 18; RAM efflux-def: 2

How did COc1cccc(-c2cc(C(=O)N3N=C(C)CC3(O)C(F)F)c3ccccc3n2)c1 (configuration not stated) do in these assays?
RAM network inh: 0; Cl transport mod: -0.0068; WT yeast gro inh: -1

How did COc1ccc2c(c1)CCc1c(C(=O)NCCc3ccc(OC)c(OC)c3)noc1-2 do in these assays?
RAM network inh: 14*; Yeast lifespan up: -15; Yeast growth inh: -16; WT yeast gro inh: -3; RAM efflux-def: 6

Results for C[C@@H](Oc1ccccc1)c1nnn(Cc2ccccc2)c1-c1c([C@@H](C)Oc2ccccc2)nnn1Cc1ccccc1 ?
Cl transport mod: 0.64

What do the screens show for `CCN(CC)c1nc(SCCOC(=O)Nc2ccccc2)nc(N(CC)CC)n1`?
RAM network inh: 18*; Cl transport mod: -0.04; Yeast growth inh: -41; WT yeast gro inh: 12; RAM efflux-def: 8

How did CCC(C)c1ccc(NC(=S)NCc2ccccc2OC)cc1 (configuration not stated) do in these assays?
RAM network inh: 11*; Cl transport mod: -0.66; WT yeast gro inh: 77*; RAM efflux-def: 7

How did NNC(=O)c1ncoc1-c1ccc(Cl)cc1 do in these assays?
Cl transport mod: 1.4

What do the screens show for `CC1=C(C(=O)OCc2ccccc2)C(c2cccnc2)n2ncnc2N1` (configuration not stated)?
RAM network inh: 1; Yeast lifespan up: -6; Yeast growth inh: -15; WT yeast gro inh: -11

Results for Cc1cccc(NC(=S)NCC(c2ccccc2)N(C)C)c1 (configuration not stated) ?
RAM network inh: 3; Cl transport mod: -0.54; WT yeast gro inh: 13

How did Cc1oc(-c2cc(Cl)cc(Cl)c2)cc1C(=O)NCCc1ccccc1 do in these assays?
RAM network inh: 13*; Cl transport mod: -1.1; Yeast lifespan up: 0; Yeast growth inh: -41; WT yeast gro inh: 52; RAM efflux-def: 3

Results for COc1cc(S(=O)(=O)Nc2ccccc2)ccc1N=Cc1c(C)[nH]n(-c2ccc(C)cc2)c1=O ?
RAM network inh: 13*; Cl transport mod: 0.2; Yeast lifespan up: 0; Yeast growth inh: -23; WT yeast gro inh: 18; RAM efflux-def: 1

How did Cc1nc2ccccc2c(=O)n1/N=C/C=C/c1ccccc1 do in these assays?
Cl transport mod: -0.0075

How did CC(=O)c1ccc(OCc2ccc(Oc3c(Cl)cccc3[N+](=O)[O-])cc2)cc1 do in these assays?
RAM network inh: 13*; Cl transport mod: 0.0059; Yeast lifespan up: 5; Yeast growth inh: -14; WT yeast gro inh: 13; RAM efflux-def: 1

Results for CCOC(=O)CSc1nc2ccccc2c(=O)n1CC1CCCC1 ?
RAM network inh: 18*; Cl transport mod: -0.24; Yeast growth inh: -8; WT yeast gro inh: 30; RAM efflux-def: 1

What do the screens show for `CC(OC(=O)c1ccccc1NS(=O)(=O)c1cccc(C(F)(F)F)c1)C(=O)N(C)Cc1ccccc1` (configuration not stated)?
RAM network inh: 13*; Cl transport mod: -3.1; Yeast lifespan up: 8; Yeast growth inh: -21; WT yeast gro inh: 29; RAM efflux-def: 2

Results for CCOC(=O)C1CCN(S(=O)(=O)C(F)(F)c2nc3ccccc3s2)CC1 ?
RAM network inh: 3; Yeast lifespan up: -4; Yeast growth inh: -33; WT yeast gro inh: 8; RAM efflux-def: 1

What do the screens show for `CCOc1c(Cl)cc(CNCc2ccccn2)cc1OC`?
RAM network inh: 2; Cl transport mod: -0.53; WT yeast gro inh: -22

How did O=C(COC(=O)c1ccc(CNS(=O)(=O)c2ccc(F)c(Cl)c2)cc1)NC1CCCCCCC1 do in these assays?
RAM network inh: 4; Cl transport mod: 2; Yeast lifespan up: 2; Yeast growth inh: -38; WT yeast gro inh: 11

Results for CCOC(=O)/C(C#N)=C/c1cn(CCOc2ccc(OC)cc2)c2ccccc12 ?
RAM network inh: 13*; Cl transport mod: -0.071; Yeast lifespan up: -1; Yeast growth inh: -66; WT yeast gro inh: 4; RAM efflux-def: 4

How did CC(C)c1nc2sc3c(=O)n(N)cnc3c2c2c1COC(C)(C)C2 do in these assays?
RAM network inh: 3; Cl transport mod: 0.42; Yeast lifespan up: 3; Yeast growth inh: -29; WT yeast gro inh: -9

How did COc1ccccc1/C=C/C(=O)OCc1nc2ccccc2c(=O)[nH]1 do in these assays?
RAM network inh: 1; Cl transport mod: -0.69; WT yeast gro inh: -2

What do the screens show for `Cc1cc(S(=O)(=O)N(Cc2ccccn2)Cc2ccco2)ccc1-n1cnnn1`?
RAM network inh: 0; Cl transport mod: 0.025; Yeast lifespan up: -13; Yeast growth inh: -42; WT yeast gro inh: -12

How did CCOC(=O)c1ccc(NC(=O)Nc2ccc3c4c(cccc24)C(=O)N3CC)cc1 do in these assays?
RAM network inh: 18*; Cl transport mod: 0.55; Yeast lifespan up: 3; Yeast growth inh: -31; WT yeast gro inh: -13; RAM efflux-def: 4
